Results from ChEMBL document CHEMBL1134502, “Aromatic quinolinecarboxamides as selective, orally active antibody production inhibitors for prevention of acute xenograft rejection” (J Med Chem, 2001).

Assays:
Jurkat = test: In vitro inhibition of Jurkat cell proliferation.; format: functional, cell-based; conditions: Homo sapiens
Method in brief: (§1)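 Murine B-cells stimulated with TNP-LPS (T-cell-independent type 1) were read for antibody production, the mouse MLR for T-cell activity, and Jurkat proliferation for cytotoxicity. Values are IC50 ± SE in µM, the mean of at least four independent determinations.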

Mus musculus [1] = test: Survival period of mice in days after xenotransplantation and for a dose of 3 mg/kg (Histology = antibody-mediated rejection).; format: functional
Mus musculus [2] = test: In vivo inhibition of TNP-specific immunoglobulin M production at 50 mg/kg/day, sc; format: functional; conditions: route subcutaneous
Method in brief: (§2)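 OF1 mice were immunized iv with TNP-LPS and dosed on day 0 plus the three following days (four doses). The sc vehicle was polyethoxylated castor oil/EtOH; the po vehicle was Labrafil/EtOH/corn oil. Mice were bled on day 6, and serum DNP-specific IgM or IgG was titred by ELISA on DNP-BSA plates at a defined OD405.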

Mus musculus [3] = test: Survival period of mice in days after xenotransplantation and for a dose of 50 mg/kg (Histology = no antibody-mediated rejection).; format: functional
Mus musculus [4] = test: In vivo inhibition of TNP-specific immunoglobulin M production at 10 mg/kg/day, po; format: functional; method in brief: as §2
Mus musculus [5] = test: In vivo inhibition of TNP-specific immunoglobulin G production at 10 mg/kg/day oral administration.; format: functional; method in brief: as §2
Mus musculus [6] = test: In vivo inhibition of TNP-specific immunoglobulin G production at 50 mg/kg/day subcutaneous administration.; format: functional; conditions: sc; method in brief: as §2
Mus musculus [7] = test: In vivo inhibition of TNP-specific immunoglobulin G production at 3 mg/kg/day subcutaneous administration.; format: functional; conditions: sc; method in brief: as §2
Mus musculus [8] = test: In vivo inhibition of TNP-specific immunoglobulin M production at 3 mg/kg/day, sc; format: functional; conditions: route subcutaneous; method in brief: as §2
[9] = In vitro inhibition of Ab formation from trinitrophenyl-lipopolysaccharide (TNP-LPS) B-cells.; format: functional; conditions: Mus musculus; method in brief: as §1
Mus musculus [10] = test: Survival period of mice in days after xenotransplantation and for a dose of 30 mg/kg (Histology = antibody-mediated rejection, Chronic rejection).; format: functional
Mus musculus [11] = test: In vivo inhibition of TNP-specific immunoglobulin G production at 30 mg/kg/day subcutaneous administration.; format: functional; conditions: sc; method in brief: as §2
Mus musculus [12] = test: In vivo inhibition of TNP-specific immunoglobulin M production at 30 mg/kg/day, sc; format: functional; conditions: route subcutaneous; method in brief: as §2
Mus musculus [13] = species on record: Mus musculus; test: In vitro T-cell immunosuppressive activity in the mouse mixed lymphocyte reaction (MLR); format: functional; method in brief: as §1

For C/C=C/C[C@@H](C)[C@@H](O)[C@H]1C(=O)N[C@@H](CC)C(=O)N(C)CC(=O)N(C)[C@@H](CC(C)C)C(=O)N[C@@H](C(C)C)C(=O)N(C)[C@@H](CC(C)C)C(=O)N[C@@H](C)C(=O)N[C@H](C)C(=O)N(C)[C@@H](CC(C)C)C(=O)N(C)[C@@H](CC(C)C)C(=O)N(C)[C@@H](C(C)C)C(=O)N1C [CYCLOSPORINE], the IC50 (Jurkat) was greater than 10 µM.

Cc1oncc1C(=O)Nc1ccc(C(F)(F)F)cc1 [LEFLUNOMIDE] showed a Survival (Mus musculus [1]) of 7 days, an inhibition in vivo at 50 mg/kg/day (Mus musculus [2]) of 71% and a Survival (Mus musculus [3]) greater than 28 days. It also gave an inhibition in vivo at 10 mg/kg/day (Mus musculus [4]) of 5%, an inhibition in vivo at 10 mg/kg/day (Mus musculus [5]) of less than 0% and an inhibition in vivo at 50 mg/kg/day (Mus musculus [6]) of 85%. The inhibition in vivo at 3 mg/kg/day (Mus musculus [7]) was less than 0%, the inhibition in vivo at 3 mg/kg/day (Mus musculus [8]) was less than 0% and the IC50 [9] was 5.1 µM. It also gave a Survival (Mus musculus [10]) greater than 7 days, an inhibition in vivo at 30 mg/kg/day (Mus musculus [11]) of 39% and an inhibition in vivo at 30 mg/kg/day (Mus musculus [12]) of 37%. For the same compound, the IC50 (Mus musculus [13]) was 11.4 µM and the IC50 (Jurkat) was 34.6 µM.
